Reference: ChEMBL document CHEMBL4017500 (J Med Chem, 2017)
Activity calls are given as the source filed them. The calls are words filed in the database; no cut-off is given here.

Columns and labels:
[1] = molecular target: Metallo-beta-lactamase type 2 (Serratia marcescens, UniProt P52699); assay: Inhibition of Serratia marcescens IMP1 expressed in Escherichia coli BL21(DE3) using fluorocillin as substrate preincubated for 10 mins followed by substrate addition measured after 20 mins by HTS assay
Sequence of Metallo-beta-lactamase type 2 (P52699 whole entry): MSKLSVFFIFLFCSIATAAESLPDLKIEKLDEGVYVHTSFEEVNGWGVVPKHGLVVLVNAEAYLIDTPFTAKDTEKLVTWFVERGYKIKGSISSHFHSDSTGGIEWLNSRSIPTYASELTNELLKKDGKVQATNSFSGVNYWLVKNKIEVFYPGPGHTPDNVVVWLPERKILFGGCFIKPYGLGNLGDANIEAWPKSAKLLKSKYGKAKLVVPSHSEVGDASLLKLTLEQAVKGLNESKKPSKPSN

[2] = molecular target: Metallo-beta-lactamase type 2 (Klebsiella pneumoniae) (UniProt C7C422); assay: Inhibition of NDM1 in Klebsiella pneumoniae isolate Cm1.62 assessed as potentiation of imipenem-induced antibacterial activity by measuring imipenem MIC at 100 mg/L after 18 to 20 hrs by broth microdilution assay (reference value: 16 mg/L)
Sequence of Metallo-beta-lactamase type 2 (Klebsiella pneumoniae) (C7C422 whole entry): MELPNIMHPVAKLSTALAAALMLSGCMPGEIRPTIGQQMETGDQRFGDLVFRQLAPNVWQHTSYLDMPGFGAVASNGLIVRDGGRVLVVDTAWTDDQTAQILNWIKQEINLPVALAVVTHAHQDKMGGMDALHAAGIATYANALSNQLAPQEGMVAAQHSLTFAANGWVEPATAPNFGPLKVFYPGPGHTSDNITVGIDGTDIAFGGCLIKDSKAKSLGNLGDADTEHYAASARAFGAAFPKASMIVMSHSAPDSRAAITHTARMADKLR

Escherichia coli [3] = assay: Inhibition of NDM1 in Escherichia coli isolate Ch8.68 assessed as potentiation of imipenem-induced antibacterial activity by measuring imipenem MIC at 100 mg/L after 18 to 20 hrs by broth microdilution assay (reference value: 16 mg/L)
Bacteria [4] = assay: Binding affinity to bacterial NDM-1 expressed in Escherichia coli BL21(DE3) assessed as Zn2+ stripping at
Procedure, shortened: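 NDM-1 (8 μM final) in 50 mM HEPES pH 7.5 mixed with compound at 0–128 μM for 30 min. Then dialyzed 4 h against metal-free 50 mM HEPES pH 7.5. Residual Zn(II) measured by ICP-AES at 213.856 nm.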

[5] = molecular target: Metallo-beta-lactamase type 2 (Klebsiella pneumoniae) (UniProt C7C422); assay: Inhibition of NDM1 in Klebsiella pneumoniae isolate Pd1.49 assessed as potentiation of imipenem-induced antibacterial activity by measuring imipenem MIC at 100 mg/L after 18 to 20 hrs by broth microdilution assay (reference value: 4 mg/L)
Escherichia coli [6] = assay: Effect on growth of Escherichia coli isolate Ch8.72 at 100 mg/L after 18 to 20 hrs by broth microdilution assay
Procedure, shortened: (§1)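 Mueller-Hinton broth microdilution per CLSI, triplicate. blaNDM-1 clinical isolates grown from OD600 0.1 to 0.224 (~1–2 × 10^8 CFU/mL), diluted 3 μL into 4997 μL MH, and 100 μL added to 100 μL of compound (100 mg/L) alone. Incubated 37 °C for 18–20 h, then scored for growth.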

[7] = Selectivity ratio of compound effect for inhibition of bacterial MBP-fused NDM1 expressed in Escherichia coli BL21(DE3) to compound effect for inhibition of human MMP12 (Phe99 to Leu271 residues) expressed in Escherichia coli
Bacteria [8] = assay: Binding affinity to bacterial CoCoNDM-1 expressed in Escherichia coli BL21(DE3) assessed as metal stripping at 1 to 2 equiv after 30 mins by UV-Visible spectroscopic method
Procedure, shortened: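 Apo-NDM-1 at 300 μM in 50 mM HEPES, 150 mM NaCl, pH 6.8, loaded with 2 molar equiv CoCl2. […] Absorbance read 300–700 nm at 25 °C as difference spectra against buffer blank, normalized at 700 nm.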

Klebsiella pneumoniae [9] = assay: Effect on growth of Klebsiella pneumoniae isolate Pd1.54 at 100 mg/L after 18 to 20 hrs by broth microdilution assay
Procedure, shortened: as §1

[10] = molecular target: Macrophage metalloelastase (Homo sapiens) (UniProt P39900); assay: Inhibition of human MMP12 (Phe99 to Leu271 residues) expressed in Escherichia coli at 50 to 100 uM using Mca-Pro-LeuGly-Leu-Dpa-Ala-Arg-NH2.AcOH as substrate preincubated for 30 mins followed by substrate addition measured after 20 mins by fluorescence assay relative to control
Sequence of Macrophage metalloelastase (Homo sapiens) (P39900 106-470 limits assumed): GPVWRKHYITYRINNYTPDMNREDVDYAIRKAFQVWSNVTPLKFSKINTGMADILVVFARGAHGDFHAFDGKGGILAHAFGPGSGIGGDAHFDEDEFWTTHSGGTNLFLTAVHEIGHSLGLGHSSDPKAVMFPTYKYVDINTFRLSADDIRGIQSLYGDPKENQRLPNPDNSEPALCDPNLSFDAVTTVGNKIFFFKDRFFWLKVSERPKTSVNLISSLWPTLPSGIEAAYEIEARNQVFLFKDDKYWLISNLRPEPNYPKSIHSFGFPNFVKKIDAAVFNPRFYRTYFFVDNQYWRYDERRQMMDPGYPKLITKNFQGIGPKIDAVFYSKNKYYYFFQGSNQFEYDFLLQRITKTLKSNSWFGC
Procedure, shortened: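 Human recombinant MMP-2 (1.16 U/well) or MMP-12 (0.007 U/well) in 50 mM HEPES, 10 mM CaCl2, 0.05% Brij-35, pH 7.5. Enzyme and inhibitor pre-incubated 30 min at 37 °C, then OmniMMP fluorogenic substrate (4 μM) added. Fluorescence rise followed 20 min at ex/em 320/400 nm. Activity relative to no-inhibitor wells, with 200 μM NSA as 0%. Run in triplicate.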

Klebsiella pneumoniae [11] = assay: Effect on growth of Klebsiella pneumoniae isolate Pd1.55 at 100 mg/L after 18 to 20 hrs by broth microdilution assay
Procedure, shortened: as §1

Escherichia coli [12] = assay: Effect on growth of Escherichia coli isolate Ah8.75 at 100 mg/L after 18 to 20 hrs by broth microdilution assay
Procedure, shortened: as §1

Klebsiella pneumoniae [13] = assay: Effect on growth of Klebsiella pneumoniae isolate Cm1.63 at 100 mg/L after 18 to 20 hrs by broth microdilution assay
Procedure, shortened: as §1

[14] = molecular target: Metallo-beta-lactamase type 2 (Klebsiella pneumoniae) (UniProt C7C422); assay: Inhibition of NDM1 in Klebsiella pneumoniae isolate Pd1.55 assessed as potentiation of imipenem-induced antibacterial activity by measuring imipenem MIC at 100 mg/L after 18 to 20 hrs by broth microdilution assay (reference value: 8 mg/L)
Escherichia coli [15] = assay: Inhibition of NDM1 in Escherichia coli isolate Ah8.71 assessed as potentiation of imipenem-induced antibacterial activity by measuring imipenem MIC at 100 mg/L after 18 to 20 hrs by broth microdilution assay (reference value: 16 mg/L)
Escherichia coli [16] = assay: Effect on growth of Escherichia coli isolate Ch8.70 at 100 mg/L after 18 to 20 hrs by broth microdilution assay
Procedure, shortened: as §1

[17] = molecular target: Carbonic anhydrase 2 (Homo sapiens) (UniProt P00918); assay: Inhibition of human carbonic anhydrase 2 at 10 uM using p-nitrophenyl acetate as substrate preincubated for 10 mins followed by substrate addition measured for 15 mins
Procedure, shortened: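 hCAII (100 nM) in 50 mM HEPES pH 8.0 pre-incubated with inhibitor for 10 min at 30 °C. p-Nitrophenyl acetate (500 μM) then added and absorbance at 405 nm followed 15 min. Activity relative to no-inhibitor wells, with 50 μM benzene sulfonamide as 0%. Run in triplicate.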

## Nc1cccc(-c2cc(C(=O)O)nc(C(=O)O)c2)c1
[1]
  IC50: 240 nM
[2]
  MIC: 1 µg/mL
Escherichia coli [3]
  MIC: 1 µg/mL
Bacteria [4]
  Activity: inactive
[5]
  MIC: 1 µg/mL
Escherichia coli [6]
  Activity: Non-Toxic
[7]
  Selectivity ratio: 100 to 1000
Bacteria [8]
  Activity: Active
Klebsiella pneumoniae [9]
  Activity: Non-Toxic
[10]
  inhibition: < 50%
Klebsiella pneumoniae [11]
  Activity: Non-Toxic
Escherichia coli [12]
  Activity: Non-Toxic
Klebsiella pneumoniae [13]
  Activity: Non-Toxic
[14]
  MIC: 0.5 µg/mL
Escherichia coli [15]
  MIC: 1 µg/mL
Escherichia coli [16]
  Activity: Non-Toxic
[17]
  inhibition: inactive
